Assay results reported in ChEMBL document CHEMBL3124871, “Synthesis and pharmacological characterization of 1-benzyl-4-aminoindole-based thyroid hormone receptor β agonists” (Bioorg Med Chem, 2014).
pEC50, pIC50: −log10 of the molar value.

Assays:
[1] = system: CV-1; assay: Selectivity ratio of EC50 for human recombinant transfected in CV-1 cells to EC50 for human recombinant TRbeta1 transfected in CV-1 cells; assay type: cell-based
How it was run: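 CV-1 monkey kidney cells grown in DMEM with 10% FBS for 24 h at 37 °C and 5% CO2. Transfected (FuGENE) with hTRα1 or hTRβ1 plus a SEAP reporter for 24 h, then exposed to T3 or test compound for 8-10 h. SEAP was read as A405 of p-nitrophenol (pH 9.8, 30 min, RT). EC50 was set against T3 max = 100%; mean of four experiments; α/β ratio of EC50s.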

[2] = target: T1, Thyroid hormone receptor beta (Homo sapiens, UniProt P10828); assay: Agonist activity at human recombinant TRbeta1 transfected in CV-1 cells after 8 to 10 hrs by alkaline phosphatase reporter gene assay; assay type: cell-based
T1 sequence (P10828 whole entry): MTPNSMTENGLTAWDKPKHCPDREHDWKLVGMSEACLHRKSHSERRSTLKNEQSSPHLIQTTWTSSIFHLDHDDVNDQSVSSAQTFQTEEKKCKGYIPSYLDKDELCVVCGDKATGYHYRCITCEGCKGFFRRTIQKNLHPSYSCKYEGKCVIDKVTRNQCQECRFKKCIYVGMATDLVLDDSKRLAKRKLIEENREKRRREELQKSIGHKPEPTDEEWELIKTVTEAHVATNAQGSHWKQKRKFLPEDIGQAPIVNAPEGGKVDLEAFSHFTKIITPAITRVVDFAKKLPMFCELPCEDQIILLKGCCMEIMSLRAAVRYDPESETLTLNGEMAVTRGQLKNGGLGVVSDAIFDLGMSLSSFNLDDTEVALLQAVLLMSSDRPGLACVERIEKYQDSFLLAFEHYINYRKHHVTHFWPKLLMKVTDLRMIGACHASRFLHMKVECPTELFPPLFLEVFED

[3] = target: T2, Thyroid hormone receptor alpha (Homo sapiens, UniProt P10827); assay: Agonist activity at human recombinant TRalpha1 transfected in CV-1 cells after 8 to 10 hrs by alkaline phosphatase reporter gene assay; assay type: cell-based
T2 sequence (P10827 whole entry): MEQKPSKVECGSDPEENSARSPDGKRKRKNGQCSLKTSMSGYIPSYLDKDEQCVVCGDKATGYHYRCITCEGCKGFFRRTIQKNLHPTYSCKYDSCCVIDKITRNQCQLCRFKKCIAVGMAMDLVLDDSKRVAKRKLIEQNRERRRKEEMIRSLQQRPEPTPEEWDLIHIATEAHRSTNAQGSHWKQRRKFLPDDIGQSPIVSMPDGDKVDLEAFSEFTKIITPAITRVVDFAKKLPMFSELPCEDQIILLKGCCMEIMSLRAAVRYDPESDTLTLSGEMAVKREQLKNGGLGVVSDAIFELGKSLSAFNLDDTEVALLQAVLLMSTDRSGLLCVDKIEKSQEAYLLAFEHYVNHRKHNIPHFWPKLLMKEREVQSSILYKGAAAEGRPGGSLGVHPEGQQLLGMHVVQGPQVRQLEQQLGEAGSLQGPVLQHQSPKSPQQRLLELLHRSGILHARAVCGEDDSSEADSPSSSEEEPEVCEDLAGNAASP

[4] = target: T1, Thyroid hormone receptor beta; assay: Displacement of [125I]-Triiodothyronine from human recombinant TRbeta1 ligand binding domain after 2 to 3 hrs by beta counting
[5] = target: T2, Thyroid hormone receptor alpha; assay: Displacement of [125I]-Triiodothyronine from human recombinant TRalpha1 ligand binding domain after 2 to 3 hrs by beta counting
[6] = system: HepG2; assay: Selectivity ratio of EC50 for human recombinant transfected in human HepG2 cells to EC50 for human recombinant TRbeta1 transfected in human HepG2; assay type: cell-based
[7] = target: T1, Thyroid hormone receptor beta; assay: Agonist activity at human recombinant TRbeta1 transfected in human HepG2 cells after 8 to 10 hrs by alkaline phosphatase reporter gene assay; assay type: cell-based
[8] = species on record: Homo sapiens; assay: Reduction in LDL-cholesterol in healthy human at 100 ug qd for 2 weeks; assay type: functional; set-up: scale not given: the % may be the effect or the level left
[9] = species on record: Homo sapiens; assay: Reduction in LDL-cholesterol in healthy human at 100 ug qd for 1 week; assay type: functional; set-up: scale not given: the % may be the effect or the level left
[10] = system: Rattus norvegicus; assay: Toxicity in cholesterol-fed Sprague-Dawley rat assessed as total T4 level at 30 mg/kg/day, po qd for 1 week measured 3 to 6 hrs post last dose (reference value: 3.8 +/- 0.9 ug/dl); assay type: organism-based; set-up: route oral; details: in vivo
[11] = system: Rattus norvegicus; assay: Toxicity in cholesterol-fed Sprague-Dawley rat assessed as TSH level at 30 mg/kg/day, po qd for 1 week measured 3 to 6 hrs post last dose (reference value: 3.0 +/- 1.0 uIU/ml); assay type: organism-based; set-up: route oral; details: in vivo
[12] = system: Rattus norvegicus; assay: Toxicity in cholesterol-fed Sprague-Dawley rat assessed as heart weight at 30 mg/kg/day, po qd for 1 week measured 3 to 6 hrs post last dose (reference value: 1.14 +/- 0.12 g); assay type: organism-based; set-up: route oral; details: in vivo
[13] = system: Rattus norvegicus; assay: Toxicity in cholesterol-fed Sprague-Dawley rat assessed as heart rate at 30 mg/kg/day, po qd for 1 week measured 3 to 6 hrs post last dose (reference value: 383.0 +/- 26.7 bpm); assay type: organism-based; set-up: route oral; details: in vivo
[14] = system: Rattus norvegicus; assay: Toxicity in cholesterol-fed Sprague-Dawley rat assessed as total T4 level at 150 mg/kg/day, po qd for 1 week measured 3 to 6 hrs post last dose (reference value: 3.8 +/- 0.9 ug/dl); assay type: organism-based; set-up: route oral; details: in vivo
[15] = system: Rattus norvegicus; assay: Toxicity in cholesterol-fed Sprague-Dawley rat assessed as TSH level at 150 mg/kg/day, po qd for 1 week measured 3 to 6 hrs post last dose (reference value: 3.0 +/- 1.0 uIU/ml); assay type: organism-based; set-up: route oral; details: in vivo
[16] = system: Rattus norvegicus; assay: Toxicity in cholesterol-fed Sprague-Dawley rat assessed as heart weight at 150 mg/kg/day, po qd for 1 week measured 3 to 6 hrs post last dose (reference value: 1.14 +/- 0.12 g); assay type: organism-based; set-up: route oral; details: in vivo
[17] = system: Rattus norvegicus; assay: Toxicity in cholesterol-fed Sprague-Dawley rat assessed as heart rate at 150 mg/kg/day, po qd for 1 week measured 3 to 6 hrs post last dose (reference value: 383.0 +/- 26.7 bpm); assay type: organism-based; set-up: route oral; details: in vivo
[18] = system: Rattus norvegicus; assay: Reduction in plasma triglyceride level in cholesterol-fed Sprague-Dawley rat at 30 mg/kg/day, po qd for 1 week measured 3 to 6 hrs post last dose (reference value: 62 +/- 25 mg/dl); assay type: functional
[19] = system: Rattus norvegicus; assay: Reduction in plasma HDL-cholesterol in cholesterol-fed Sprague-Dawley rat at 30 mg/kg/day, po qd for 1 week measured 3 to 6 hrs post last dose (reference value: 22 +/- 6 mg/dl); assay type: functional
[20] = system: Rattus norvegicus; assay: Reduction in plasma free cholesterol in cholesterol-fed Sprague-Dawley rat at 30 mg/kg/day, po qd for 1 week measured 3 to 6 hrs post last dose (reference value: 36 +/- 9 mg/dl); assay type: functional
[21] = system: Rattus norvegicus; assay: Reduction in plasma LDL-cholesterol in cholesterol-fed Sprague-Dawley rat at 30 mg/kg/day, po qd for 1 week measured 3 to 6 hrs post last dose (reference value: 51 +/- 15 mg/dl); assay type: functional
[22] = system: Rattus norvegicus; assay: Reduction in plasma total cholesterol in cholesterol-fed Sprague-Dawley rat at 30 mg/kg/day, po qd for 1 week measured 3 to 6 hrs post last dose (reference value: 190 +/- 49 mg/dl); assay type: functional
[23] = species on record: Homo sapiens; assay: Reduction in triglyceride level in coronary heart disease patient with hyperlipidemia relative to placebo-control; assay type: functional; set-up: scale not given: the % may be the effect or the level left
[24] = species on record: Homo sapiens; assay: Reduction in cholesterol level in coronary heart disease patient with hyperlipidemia relative to placebo-control; assay type: functional; set-up: scale not given: the % may be the effect or the level left
[25] = system: Rattus norvegicus; assay: Toxicity in cholesterol-fed Sprague-Dawley rat assessed as TSH level at 50 ug/kg/day, po qd for 1 week measured 3 to 6 hrs post last dose (reference value: 62 +/- 7 ng/dl); assay type: organism-based; details: in vivo, 0.05 mg/kg
[26] = system: Rattus norvegicus; assay: Toxicity in cholesterol-fed Sprague-Dawley rat assessed as total T4 level at 50 ug/kg/day, po qd for 1 week measured 3 to 6 hrs post last dose (reference value: 3.8 +/- 0.9 ug/dl); assay type: organism-based; details: in vivo, 0.05 mg/kg
[27] = system: Rattus norvegicus; assay: Toxicity in cholesterol-fed Sprague-Dawley rat assessed as TSH level at 50 ug/kg/day, po qd for 1 week measured 3 to 6 hrs post last dose (reference value: 3.0 +/- 1.0 uIU/ml); assay type: organism-based; details: in vivo, 0.05 mg/kg
[28] = system: Rattus norvegicus; assay: Toxicity in cholesterol-fed Sprague-Dawley rat assessed as heart weight at 50 ug/kg/day, po qd for 1 week measured 3 to 6 hrs post last dose (reference value: 1.14 +/- 0.12 g); assay type: organism-based; details: in vivo, 0.05 mg/kg
[29] = system: Rattus norvegicus; assay: Toxicity in cholesterol-fed Sprague-Dawley rat assessed as heart rate at 50 ug/kg/day, po qd for 1 week measured 3 to 6 hrs post last dose (reference value: 383.0 +/- 26.7 bpm); assay type: organism-based; details: in vivo, 0.05 mg/kg
[30] = system: Rattus norvegicus; assay: Reduction in plasma triglyceride level in cholesterol-fed Sprague-Dawley rat at 50 ug/kg/day, po qd for 1 week measured 3 to 6 hrs post last dose (reference value: 62 +/- 25 mg/dl); assay type: functional
[31] = system: Rattus norvegicus; assay: Reduction in plasma HDL-cholesterol in cholesterol-fed Sprague-Dawley rat at 50 ug/kg/day, po qd for 1 week measured 3 to 6 hrs post last dose (reference value: 22 +/- 6 mg/dl); assay type: functional
[32] = system: Rattus norvegicus; assay: Reduction in plasma free cholesterol in cholesterol-fed Sprague-Dawley rat at 50 ug/kg/day, po qd for 1 week measured 3 to 6 hrs post last dose (reference value: 36 +/- 9 mg/dl); assay type: functional
[33] = system: Rattus norvegicus; assay: Reduction in plasma LDL-cholesterol in cholesterol-fed Sprague-Dawley rat at 50 ug/kg/day, po qd for 1 week measured 3 to 6 hrs post last dose (reference value: 51 +/- 15 mg/dl); assay type: functional
[34] = system: Rattus norvegicus; assay: Reduction in plasma total cholesterol in cholesterol-fed Sprague-Dawley rat at 50 ug/kg/day, po qd for 1 week measured 3 to 6 hrs post last dose (reference value: 190 +/- 49 mg/dl); assay type: functional

Cc1c(CCC(=O)O)c2ccccc2n1Cc1ccc(O)c(C(C)C)c1
Ratio EC50 [1]: 1 | pEC50 [2]: 7.43 | pEC50 [3]: 7.41 | pIC50 [4]: 6.12 | pIC50 [5]: 5.89

Cc1ccc(NC(=O)C(=O)O)c2ccn(Cc3ccc(O)c(C(C)C)c3)c12
Ratio EC50 [6]: 2.5 | Ratio EC50 [1]: 1.5 | pEC50 [7]: 6.72 | pEC50 [2]: 6.30 | pIC50 [4]: 7.27 | pIC50 [5]: 6.72

Cc1cc2cc(NC(=O)C(=O)O)ccc2n1Cc1ccc(O)c(C(C)C)c1
pIC50 [4]: 5.82 | pIC50 [5]: 6.64

Cc1c(CCCC(=O)O)c2ccccc2n1Cc1ccc(O)c(C(C)C)c1
Ratio EC50 [1]: 4.8 | pEC50 [2]: 7.43 | pEC50 [3]: 6.74 | pIC50 [4]: 6.54 | pIC50 [5]: 5.47

Cc1cc(OCC(=O)O)cc(C)c1Cc1ccc(O)c(C(C)C)c1 [SOBETIROME]
Activity [8]: 41%

Cc1c(C(=O)NCC(=O)O)c2ccccc2n1Cc1ccc(O)c(C(C)C)c1
pIC50 [4]: 5.96 | pIC50 [5]: < 5.00

Cc1c(CCCCC(=O)O)c2ccccc2n1Cc1ccc(O)c(C(C)C)c1
Ratio EC50 [1]: 1.6 | pEC50 [2]: 7.21 | pEC50 [3]: 7.00 | pIC50 [4]: 5.85 | pIC50 [5]: < 5.00

CC(C)c1cc(Oc2c(Br)cc(NC(=O)CC(=O)O)cc2Br)ccc1O [EPROTIROME]
Activity [9]: 40%

Cc1cc2c(NC(=O)C(=O)O)cccc2n1Cc1ccc(O)c(C(C)C)c1
Ratio EC50 [6]: 1.5 | Ratio EC50 [1]: 2.2 | pEC50 [7]: 6.96 | pEC50 [2]: 6.23

Cc1c(CC(=O)NCC(=O)O)c2ccccc2n1Cc1ccc(O)c(C(C)C)c1
pIC50 [4]: 6.37 | pIC50 [5]: 5.09

Cc1cc2c(NC(=O)CC(=O)O)cccc2n1Cc1ccc(O)c(C(C)C)c1
Activity [10]: 2.8 µg/dL | Activity [11]: 3.1 uIU/ml | Activity [12]: 1.13 g | Activity [13]: 403.2 bpm | Activity [14]: 1.7 µg/dL | Activity [15]: 0.9 uIU/ml | Activity [16]: 1.24 g | Activity [17]: 415.8 bpm | Activity [18]: 44 mg/dL | Activity [19]: 23 mg/dL | Activity [20]: 19 mg/dL | Activity [21]: 25 mg/dL | Activity [22]: 111 mg/dL | Ratio EC50 [6]: 16 | Ratio EC50 [1]: 4.5 | pEC50 [7]: 6.66 | pEC50 [2]: 5.77 | pIC50 [4]: 6.64 | pIC50 [5]: 5.28

Cc1c(CC(=O)O)c2ccccc2n1Cc1ccc(O)c(C(C)C)c1
Ratio EC50 [1]: 3 | pEC50 [2]: 6.82 | pEC50 [3]: 6.35

N[C@H](Cc1cc(I)c(Oc2cc(I)c(O)c(I)c2)c(I)c1)C(=O)[O-].O.[Na+] [DEXTROTHYROXINE SODIUM]
Activity [23]: 15% | Activity [24]: 12%

N[C@@H](Cc1cc(I)c(Oc2ccc(O)c(I)c2)c(I)c1)C(=O)O [LIOTHYRONINE]
Activity [25]: 31 ng/dL | Activity [26]: 0.9 µg/dL | Activity [27]: 0.1 uIU/ml | Activity [28]: 1.25 g | Activity [29]: 430 bpm | Activity [30]: 61 mg/dL | Activity [31]: 22 mg/dL | Activity [32]: 22 mg/dL | Activity [33]: 28 mg/dL | Activity [34]: 123 mg/dL

CC(C)c1cc(Cn2ccc3c(NC(=O)C(=O)O)cccc32)ccc1O
Ratio EC50 [6]: 2.2 | Ratio EC50 [1]: 2.7 | pEC50 [7]: 6.26 | pEC50 [2]: 5.72
